Assay results: ChEMBL document CHEMBL1144602, “Synthesis and in vitro binding studies of substituted piperidine naphthamides. Part I: Influence of the substitution on the basic nitrogen and the position of the amide on the affinity for D2L, D4.2, and 5-HT2A receptors” (Bioorg Med Chem Lett, 2007)

Experiments:
D(2) dopamine receptor [1] = molecular target: T1, D(2) dopamine receptor (Homo sapiens, UniProt P14416); assay: Displacement of [3H]spiperone from human cloned dopamine D2L receptor at 1 uM
Procedure, shortened: (§1)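 Single-point screen at 1 µM, reported as percent inhibition of radioligand binding: [3H]ketanserin at native rat 5-HT2A, [3H]nemonapride at human D4.2, [3H]spiperone at human D2L.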

[2] = molecular target: T2, D(4) dopamine receptor (Homo sapiens) (UniProt P21917); assay: Displacement of [3H]nemonapride from human cloned dopamine D4.2 receptor at 1 uM; procedure, shortened: as §1
T2 sequence (whole entry): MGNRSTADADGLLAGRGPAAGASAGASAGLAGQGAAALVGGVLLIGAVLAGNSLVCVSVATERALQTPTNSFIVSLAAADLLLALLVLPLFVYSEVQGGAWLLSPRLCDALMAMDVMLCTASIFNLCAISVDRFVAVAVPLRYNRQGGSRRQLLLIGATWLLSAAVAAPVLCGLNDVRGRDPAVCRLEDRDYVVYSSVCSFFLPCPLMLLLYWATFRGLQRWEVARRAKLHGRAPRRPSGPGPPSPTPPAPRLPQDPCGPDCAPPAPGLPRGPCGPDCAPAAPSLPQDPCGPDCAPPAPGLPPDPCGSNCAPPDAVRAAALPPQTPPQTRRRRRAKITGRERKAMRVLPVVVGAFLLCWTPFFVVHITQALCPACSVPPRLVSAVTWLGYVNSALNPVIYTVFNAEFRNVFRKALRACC

D(4) dopamine receptor = molecular target: T3, D(4) dopamine receptor (Homo sapiens, UniProt P21917); assay: Displacement of [3H]nemonapride from human cloned dopamine D4.2 receptor
T3 sequence (P21917 whole entry): T2 sequence (whole entry)
Procedure, shortened: (§2)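 Radioligands were [3H]ketanserin for native rat 5-HT2A, [3H]nemonapride for cloned human D4.2 and [3H]spiperone for cloned human D2L. Ki was determined only for compounds giving >50% inhibition in a 1 µM screen. Values are mean ± SD, n ≥ 2 unless noted.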

D(2) dopamine receptor [3] = molecular target: T1, D(2) dopamine receptor; assay: Displacement of [3H]spiperone from human cloned dopamine D2L receptor; procedure, shortened: as §2
[4] = molecular target: 5-hydroxytryptamine receptor 2A (Rattus norvegicus) (UniProt P14842); assay: Displacement of [3H]ketanserin from rat cloned 5HT2A receptor at 1 uM
Chain of 5-hydroxytryptamine receptor 2A (Rattus norvegicus) (P14842 whole entry): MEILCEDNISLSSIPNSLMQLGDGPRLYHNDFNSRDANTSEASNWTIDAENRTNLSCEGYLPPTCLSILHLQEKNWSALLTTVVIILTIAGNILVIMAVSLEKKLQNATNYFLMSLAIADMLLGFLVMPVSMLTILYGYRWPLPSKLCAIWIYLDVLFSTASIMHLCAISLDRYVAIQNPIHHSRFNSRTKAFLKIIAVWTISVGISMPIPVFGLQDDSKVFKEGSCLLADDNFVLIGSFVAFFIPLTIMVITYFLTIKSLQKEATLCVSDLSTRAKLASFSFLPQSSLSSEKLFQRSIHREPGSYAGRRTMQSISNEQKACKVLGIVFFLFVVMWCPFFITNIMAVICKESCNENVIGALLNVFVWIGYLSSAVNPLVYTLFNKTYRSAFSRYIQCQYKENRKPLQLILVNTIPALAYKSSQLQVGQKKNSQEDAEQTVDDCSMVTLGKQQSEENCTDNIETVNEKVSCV

T1 sequence (P14416 whole entry): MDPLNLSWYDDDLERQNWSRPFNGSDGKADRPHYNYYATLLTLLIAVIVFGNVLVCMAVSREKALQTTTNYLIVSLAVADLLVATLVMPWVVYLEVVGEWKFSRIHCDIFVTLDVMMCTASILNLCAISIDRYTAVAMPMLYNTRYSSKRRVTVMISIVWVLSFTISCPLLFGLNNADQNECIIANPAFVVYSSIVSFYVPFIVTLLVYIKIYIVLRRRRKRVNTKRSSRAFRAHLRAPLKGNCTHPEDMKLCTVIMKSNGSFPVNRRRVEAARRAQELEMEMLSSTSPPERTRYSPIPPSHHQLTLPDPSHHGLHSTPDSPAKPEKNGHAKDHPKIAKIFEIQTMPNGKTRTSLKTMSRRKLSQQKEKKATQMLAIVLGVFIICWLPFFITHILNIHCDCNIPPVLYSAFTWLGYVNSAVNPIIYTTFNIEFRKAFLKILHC

| Activity (D(2) dopamine receptor [1]) | Activity [2] | Ki (D(4) dopamine receptor) | Activity [4] | Structure (SMILES) | Ki (D(2) dopamine receptor [3]) |
| --- | --- | --- | --- | --- | --- |
| 0% | 45% | – | – | O=C(NC1CCN(CC[C@H](O)c2ccccc2)CC1)c1cccc2ccccc12 | – |
| 7% | – | 139 nM | – | O=C(NC1CCN(CCc2ccccc2)CC1)c1ccc2ccccc2c1 | – |
| 3% | – | 230 nM | – | O=C(NC1CCN(CCc2ccccc2)CC1)c1cccc2ccccc12 | – |
| – | 49% | – | – | O=C(c1ccc2ccccc2c1)N1CCC(NCC[C@H](O)c2ccccc2)CC1 | – |
| 9% | – | 71 nM | – | O=C(NC1CCN(CCCc2ccccc2)CC1)c1cccc2ccccc12 | – |
| – | – | 29 nM | – | CC(c1ccccc1)N1CCC(NC(=O)c2ccc3ccccc3c2)CC1 (centres undefined) | – |
| 0% | – | 167 nM | 8% | O=C(c1ccc2ccccc2c1)N1CCC(NCc2ccccc2)CC1 | – |
| 0% | – | 210 nM | 50% | O=C(c1ccc2ccccc2c1)N1CCC(NCCc2ccccc2)CC1 | – |
| 22% | – | 281 nM | – | O=C(NC1CCN(CCCCc2ccccc2)CC1)c1ccc2ccccc2c1 | – |
| 18% | – | 362 nM | – | O=C(NC1CCN(CCCCc2ccccc2)CC1)c1cccc2ccccc12 | – |
| 0% | 52% | – | 35% | O=C(c1cccc2ccccc12)N1CCC(NCCCc2ccccc2)CC1 | – |
| 0% | 16% | – | – | O=C(c1cccc2ccccc12)N1CCC(NCCc2ccccc2)CC1 | – |
| 0% | 1% | – | 10% | O=C(c1cccc2ccccc12)N1CCC(NCc2ccccc2)CC1 | – |
| – | – | 11 nM | – | O=C(NC1CCN(Cc2ccccc2)CC1)c1ccc2ccccc2c1 | > 1000 nM |
| 13% | – | 63 nM | – | O=C(NC1CCN(CCCc2ccccc2)CC1)c1ccc2ccccc2c1 | – |
| 0% | – | 222 nM | 41% | O=C(c1ccc2ccccc2c1)N1CCC(NCCCc2ccccc2)CC1 | – |
| 11% | 21% | – | – | CC(c1ccccc1)N1CCC(NC(=O)c2cccc3ccccc23)CC1 (centres undefined) | – |

| Structure (SMILES) | Activity (D(2) dopamine receptor [1]) | Activity [2] | Ki (D(4) dopamine receptor) | Activity [4] | Ki (D(2) dopamine receptor [3]) |
| --- | --- | --- | --- | --- | --- |
| O=C(NC1CCN(Cc2ccccc2)CC1)c1cccc2ccccc12 | – | – | 162 nM | – | > 1000 nM |
